From ChEMBL document CHEMBL1773023, “Potent and selective phosphopeptide mimetic prodrugs targeted to the Src homology 2 (SH2) domain of signal transducer and activator of transcription 3” (J Med Chem, 2011)
Values belong to the compound of their own block, whether it stands above or below them. Calls of active or inactive are those of the source. The calls are words filed in the database; no cut-off is given here.

How the values were obtained:
[1] = target: T1, Signal transducer and activator of transcription 3 (Homo sapiens, UniProt P40763); assay: Binding affinity to SH2 domain of Stat3 by fluorescence polarization assay
Procedure, shortened: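 Recombinant Stat3, expressed and purified, tested against phosphopeptides and peptidomimetics in a fluorescence polarization competition assay. Affinity is reported as an inhibition constant (K_I).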

[2] = Cytotoxicity against human NCI-H528 cells assessed as cell growth inhibition at 5 to 10 uM after 72 hrs by MTT assay; format: functional
Procedure, shortened: (§1)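 Cell lines with constitutive Stat3 phosphorylation (melanoma, NSCLC) exposed to prodrug at 5–10 μM. Percent growth inhibition recorded.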

[3] = target: T1, Signal transducer and activator of transcription 3; assay: Inhibition of SH2 domain of Stat3 constitutive phosphorylation at Tyr705 in human MDA-MB-468 cells at 5 uM after 8 hrs by Western blotting; format: cell-based
Procedure, shortened: (§2)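 MDA-MB-468 cells given a single 5 μM prodrug dose and harvested at set times; pTyr705 and total Stat3 by Western blot of 12 μg lysate protein on 8% SDS-PAGE.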

[4] = target: T2, Signal transducer and activator of transcription 1-alpha/beta (Homo sapiens) (UniProt P42224); assay: Inhibition of IFN-gamma-induced Stat1 phosphorylation at Tyr701 in human MDA-MB-468 cells treated 1.5 hrs before IFN-gamma challenge measured after 30 mins by Western blotting; format: cell-based
T2 sequence (whole entry): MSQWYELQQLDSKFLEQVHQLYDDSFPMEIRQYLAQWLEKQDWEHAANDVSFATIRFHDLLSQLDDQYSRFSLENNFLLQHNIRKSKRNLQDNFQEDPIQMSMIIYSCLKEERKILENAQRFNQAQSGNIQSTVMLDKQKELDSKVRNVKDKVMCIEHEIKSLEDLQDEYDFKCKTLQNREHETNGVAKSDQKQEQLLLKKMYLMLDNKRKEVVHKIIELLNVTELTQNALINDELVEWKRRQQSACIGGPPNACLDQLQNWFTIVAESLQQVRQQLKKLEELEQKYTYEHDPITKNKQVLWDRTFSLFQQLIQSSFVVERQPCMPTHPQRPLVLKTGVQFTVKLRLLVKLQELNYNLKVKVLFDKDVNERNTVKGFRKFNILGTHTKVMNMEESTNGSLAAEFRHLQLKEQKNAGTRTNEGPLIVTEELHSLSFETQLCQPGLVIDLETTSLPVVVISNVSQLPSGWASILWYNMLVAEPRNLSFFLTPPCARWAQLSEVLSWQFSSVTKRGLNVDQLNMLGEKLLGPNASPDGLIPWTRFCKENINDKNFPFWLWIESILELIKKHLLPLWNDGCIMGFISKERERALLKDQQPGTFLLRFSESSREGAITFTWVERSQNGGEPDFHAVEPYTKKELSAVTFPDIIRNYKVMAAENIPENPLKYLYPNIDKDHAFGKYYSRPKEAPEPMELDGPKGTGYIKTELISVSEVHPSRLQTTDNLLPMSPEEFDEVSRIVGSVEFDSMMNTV
Procedure, shortened: (§3)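 MDA-MB-468 cells exposed to rising prodrug concentrations for 1.5 h, then interferon γ 25 ng/mL for 30 min; Western blot for pTyr701 and total Stat1.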

NCI-H520 = assay: Cytotoxicity against human NCI-H520 cells assessed as cell growth inhibition at 5 to 10 uM after 72 hrs by MTT assay; format: functional; procedure, shortened: as §1
A-375 = assay: Cytotoxicity against human A375 cells assessed as cell growth inhibition at 5 to 10 uM after 72 hrs by MTT assay; format: functional; procedure, shortened: as §1
[5] = Cytotoxicity against human H1299 cells assessed as cell growth inhibition at 5 to 10 uM after 72 hrs by MTT assay; format: functional, NCI-H1299; procedure, shortened: as §1
[6] = target: T1, Signal transducer and activator of transcription 3; assay: Inhibition of SH2 domain of Stat3 constitutive phosphorylation at Tyr705 in human MDA-MB-468 cells at 5 uM after 30 mins by Western blotting; format: cell-based; procedure, shortened: as §2
[7] = target: T1, Signal transducer and activator of transcription 3; assay: Inhibition of SH2 domain of Stat3 constitutive phosphorylation at Tyr705 in human MDA-MB-468 cells at 5 uM after 16 hrs by Western blotting; format: cell-based; procedure, shortened: as §2
[8] = target: RAC-alpha serine/threonine-protein kinase (Homo sapiens) (UniProt P31749); assay: Inhibition of EGF-induced Akt phosphorylation at Ser473 in human MDA-MB-468 cells at 5 uM treated 1.5 hrs before EGF challenge measured after 30 mins by Western blotting; format: cell-based
Procedure, shortened: (§4)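 MDA-MB-468 cells pretreated 1.5 h with prodrug (5 μM), then EGF 100 ng/mL for 30 min; lysates split onto three PVDF blots probed for phospho/total Stat3, pSer473/total Akt, and phospho/total Stat5.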

MDA-MB-468 = assay: Selectivity ratio of inhibition of IFNgamma-induced Stat1 phosphorylation at Tyr701 to inhibition of EGF-induced SH2 domain of Stat3 phosphorylation at Tyr705 in human MDA-MB-468 cells; format: cell-based
[9] = target: T1, Signal transducer and activator of transcription 3; assay: Inhibition of SH2 domain of Stat3 constitutive phosphorylation at Tyr705 in human MDA-MB-468 cells at 0.5 uM after 2 hrs by Western blotting; format: cell-based
Procedure, shortened: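 MDA-MB-468 cells (4×10^5/well, DMEM 10% FCS, overnight) given prodrug from freshly made 10 mM DMSO stock for 2 h. Lysates in Hepes pH 7.4 Triton buffer with phosphatase/protease inhibitors; 12 μg protein on 8% SDS-PAGE, PVDF, probed for pStat3 Y705 by ECL, then stripped and reprobed for total Stat3.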

[10] = target: T1, Signal transducer and activator of transcription 3; assay: Inhibition of EGF-induced SH2 domain of Stat3 phosphorylation at Tyr705 in human MDA-MB-468 cells at 5 uM treated 1.5 hrs before EGF challenge measured after 30 mins by Western blotting; format: cell-based; procedure, shortened: as §4
[11] = target: Focal adhesion kinase 1 (Homo sapiens) (UniProt Q05397); assay: Inhibition of constitutive FAK phosphorylation at Tyr861 in human MDA-MB-468 cells at 5 uM measured after 2 hrs by Western blotting
MeWo = assay: Cytotoxicity against human MeWo cells assessed as cell growth inhibition at 5 to 10 uM after 72 hrs by MTT assay; format: functional; procedure, shortened: as §1
[12] = target: T2, Signal transducer and activator of transcription 1-alpha/beta (Homo sapiens); assay: Inhibition of IFN-gamma-induced Stat1 phosphorylation at Tyr701 in human MDA-MB-468 cells at 5 uM treated 1.5 hrs before IFN-gamma challenge measured after 30 mins by Western blotting; format: cell-based; procedure, shortened: as §3
A549 = assay: Cytotoxicity against human A549 cells assessed as cell growth inhibition at 5 to 10 uM after 72 hrs by MTT assay; format: functional; procedure, shortened: as §1
[13] = target: T3, Signal transducer and activator of transcription 5A (Homo sapiens) (UniProt P42229); assay: Inhibition of EGF-induced SH2 domain of Stat5 phosphorylation at Tyr694 in human MDA-MB-468 cells at 5 uM treated 1.5 hrs before EGF challenge measured after 30 mins by Western blotting; format: cell-based; procedure, shortened: as §4
T3 sequence (whole entry): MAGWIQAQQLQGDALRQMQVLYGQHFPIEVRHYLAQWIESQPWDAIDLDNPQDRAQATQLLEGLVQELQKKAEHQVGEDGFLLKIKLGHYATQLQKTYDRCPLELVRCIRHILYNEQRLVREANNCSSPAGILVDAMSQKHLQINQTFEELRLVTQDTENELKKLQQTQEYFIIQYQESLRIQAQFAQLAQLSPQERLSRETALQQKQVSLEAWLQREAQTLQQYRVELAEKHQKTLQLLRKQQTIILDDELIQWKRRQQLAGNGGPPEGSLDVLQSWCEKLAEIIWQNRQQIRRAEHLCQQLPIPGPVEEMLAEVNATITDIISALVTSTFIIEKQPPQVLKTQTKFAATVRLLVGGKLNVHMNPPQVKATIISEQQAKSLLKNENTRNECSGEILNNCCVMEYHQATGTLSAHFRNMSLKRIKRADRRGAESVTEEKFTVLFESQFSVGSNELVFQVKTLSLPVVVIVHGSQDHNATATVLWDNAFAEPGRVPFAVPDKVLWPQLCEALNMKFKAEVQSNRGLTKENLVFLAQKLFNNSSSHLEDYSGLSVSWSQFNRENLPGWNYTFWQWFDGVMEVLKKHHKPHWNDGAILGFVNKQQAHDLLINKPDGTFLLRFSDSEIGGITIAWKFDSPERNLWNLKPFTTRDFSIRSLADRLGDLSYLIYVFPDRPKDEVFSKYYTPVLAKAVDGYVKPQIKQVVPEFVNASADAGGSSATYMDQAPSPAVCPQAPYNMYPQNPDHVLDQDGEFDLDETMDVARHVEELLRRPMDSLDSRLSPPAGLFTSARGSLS

[14] = Cytotoxicity against human NCI-H1819 cells assessed as cell growth inhibition at 5 to 10 uM after 72 hrs by MTT assay; format: functional; procedure, shortened: as §1
[15] = target: T1, Signal transducer and activator of transcription 3; assay: Inhibition of SH2 domain of Stat3 constitutive phosphorylation at Tyr705 in human MDA-MB-468 cells at 5 uM after 4 hrs by Western blotting; format: cell-based; procedure, shortened: as §2

T1 sequence (P40763 whole entry, the tested form may be a part): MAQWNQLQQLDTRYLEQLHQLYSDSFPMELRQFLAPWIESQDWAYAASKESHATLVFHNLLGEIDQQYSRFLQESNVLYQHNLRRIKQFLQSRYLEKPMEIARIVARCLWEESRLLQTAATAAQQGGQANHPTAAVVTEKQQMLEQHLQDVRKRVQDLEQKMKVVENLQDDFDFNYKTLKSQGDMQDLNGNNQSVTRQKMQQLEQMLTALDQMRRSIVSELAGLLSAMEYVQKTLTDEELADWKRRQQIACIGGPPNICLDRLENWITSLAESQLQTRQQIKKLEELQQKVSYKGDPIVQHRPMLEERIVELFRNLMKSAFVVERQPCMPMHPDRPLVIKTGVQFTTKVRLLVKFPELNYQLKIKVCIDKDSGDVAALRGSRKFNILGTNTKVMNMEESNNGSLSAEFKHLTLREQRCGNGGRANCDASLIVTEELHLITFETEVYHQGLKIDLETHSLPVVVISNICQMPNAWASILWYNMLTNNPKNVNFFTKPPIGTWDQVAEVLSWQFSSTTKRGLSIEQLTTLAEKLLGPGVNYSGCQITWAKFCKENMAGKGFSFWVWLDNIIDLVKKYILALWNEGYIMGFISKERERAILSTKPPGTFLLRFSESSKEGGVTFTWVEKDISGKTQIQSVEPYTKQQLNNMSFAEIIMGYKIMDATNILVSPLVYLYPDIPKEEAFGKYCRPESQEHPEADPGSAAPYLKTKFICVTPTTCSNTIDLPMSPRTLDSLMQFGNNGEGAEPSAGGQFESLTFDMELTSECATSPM
Sequence of Focal adhesion kinase 1 (Homo sapiens) (Q05397 2-1052 limits assumed): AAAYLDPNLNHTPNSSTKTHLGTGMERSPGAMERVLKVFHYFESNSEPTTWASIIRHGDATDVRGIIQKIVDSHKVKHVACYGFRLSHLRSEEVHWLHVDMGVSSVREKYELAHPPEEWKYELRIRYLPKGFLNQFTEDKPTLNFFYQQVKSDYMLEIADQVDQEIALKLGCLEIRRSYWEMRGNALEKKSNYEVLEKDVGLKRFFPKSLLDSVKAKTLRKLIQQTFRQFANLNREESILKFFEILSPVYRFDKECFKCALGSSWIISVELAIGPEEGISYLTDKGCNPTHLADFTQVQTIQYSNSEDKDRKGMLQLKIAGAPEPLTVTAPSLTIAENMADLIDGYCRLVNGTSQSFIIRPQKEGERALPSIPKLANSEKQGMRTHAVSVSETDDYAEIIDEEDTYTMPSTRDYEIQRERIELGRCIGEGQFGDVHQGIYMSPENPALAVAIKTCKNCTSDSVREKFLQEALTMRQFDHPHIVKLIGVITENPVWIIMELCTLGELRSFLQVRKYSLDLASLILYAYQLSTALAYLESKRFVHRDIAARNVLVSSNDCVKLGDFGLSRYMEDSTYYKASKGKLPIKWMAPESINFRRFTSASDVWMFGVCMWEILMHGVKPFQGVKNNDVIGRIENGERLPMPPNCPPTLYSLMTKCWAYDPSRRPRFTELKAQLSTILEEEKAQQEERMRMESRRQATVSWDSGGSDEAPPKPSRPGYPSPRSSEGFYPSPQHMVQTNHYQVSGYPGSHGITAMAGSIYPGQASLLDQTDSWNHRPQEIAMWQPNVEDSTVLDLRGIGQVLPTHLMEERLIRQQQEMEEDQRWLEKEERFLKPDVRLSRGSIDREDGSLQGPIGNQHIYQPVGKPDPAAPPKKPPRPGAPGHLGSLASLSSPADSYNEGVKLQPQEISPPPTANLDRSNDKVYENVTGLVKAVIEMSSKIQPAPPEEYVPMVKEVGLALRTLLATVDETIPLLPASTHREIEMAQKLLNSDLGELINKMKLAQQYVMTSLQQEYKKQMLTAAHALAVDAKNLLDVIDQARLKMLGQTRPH
Sequence of RAC-alpha serine/threonine-protein kinase (Homo sapiens) (P31749 whole entry): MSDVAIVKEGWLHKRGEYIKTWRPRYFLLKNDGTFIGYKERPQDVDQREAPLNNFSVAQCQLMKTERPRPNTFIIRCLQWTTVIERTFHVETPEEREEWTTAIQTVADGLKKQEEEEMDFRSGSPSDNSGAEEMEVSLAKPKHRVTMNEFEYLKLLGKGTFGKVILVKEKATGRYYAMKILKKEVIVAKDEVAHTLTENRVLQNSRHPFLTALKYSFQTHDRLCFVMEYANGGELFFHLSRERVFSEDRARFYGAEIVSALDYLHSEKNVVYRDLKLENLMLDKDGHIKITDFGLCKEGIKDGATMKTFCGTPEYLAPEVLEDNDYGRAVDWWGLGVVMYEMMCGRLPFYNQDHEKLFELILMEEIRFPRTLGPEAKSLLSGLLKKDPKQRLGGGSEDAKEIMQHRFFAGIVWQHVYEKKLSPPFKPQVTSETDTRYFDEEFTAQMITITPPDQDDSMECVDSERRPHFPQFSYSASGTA

Compound: CCCC[C@H](NC(=O)/C=C(\C)c1ccc(OP(=O)(O)O)cc1)C(=O)N1C[C@H]2C[C@H]2[C@H]1C(=O)N[C@@H](CCC(N)=O)C(=O)NCc1ccccc1
Ki [1]: 33 nM

Compound: C/C(=C\C(=O)N[C@H]1CCc2cccc3c2N(C1=O)[C@H](C(=O)N[C@@H](CCC(N)=O)C(=O)NCc1ccccc1)C3)c1ccc(OP(=O)(O)O)cc1
Ki [1]: 57 nM

Compound: CCCC[C@H](NC(=O)/C=C(\C)c1ccc(OP(=O)(O)O)cc1)C(=O)N1C[C@H]2C[C@H]2[C@H]1C(=O)NCCOC(N)=O
Ki [1]: 114 nM

Compound: C/C(=C\C(=O)N[C@@H](CC(C)C)C(=O)N1C[C@H]2C[C@H]2[C@H]1C(=O)N[C@@H](CCC(N)=O)C(=O)NCc1ccccc1)c1ccc(OP(=O)(O)O)cc1
Ki [1]: 43 nM

Compound: C/C(=C\C(=O)N[C@@H](CC(C)C)C(=O)N1C[C@H]2C[C@H]2[C@H]1C(=O)N[C@H](C)CCC(N)=O)c1ccc(OP(=O)(O)O)cc1
Ki [1]: 83 nM

inhibition [3]: Active | inhibition [4]: Dose-dependent effect | inhibition [6]: Active | inhibition [7]: inactive | inhibition [8]: inactive | inhibition [9]: Active | inhibition [10]: Active | inhibition [11]: inactive | inhibition [12]: Active | inhibition [13]: inactive | inhibition [15]: Active
Compound: CCCC[C@H](NC(=O)/C=C(\C)c1ccc(C(F)(F)P(=O)(OCOC(=O)C(C)(C)C)OCOC(=O)C(C)(C)C)cc1)C(=O)N1C[C@H]2C[C@H]2[C@H]1C(=O)N[C@@H](CCC(N)=O)C(C)OCc1ccccc1 (some centres undefined)
growth inhibition (GI) [2]: <20% | growth inhibition (GI) (NCI-H520): <20% | growth inhibition (GI) (A-375): <20% | growth inhibition (GI) [5]: <20% | Ratio (MDA-MB-468): 10 | growth inhibition (GI) (MeWo): <20% | growth inhibition (GI) (A549): <20% | growth inhibition (GI) [14]: <20%

Compound: C/C(=C\C(=O)N[C@H]1CCc2cccc3c2N(C1=O)[C@H](C(=O)NCCNC(N)=O)C3)c1ccc(OP(=O)(O)O)cc1
Ki [1]: 386 nM

Compound: CCCC[C@H](NC(=O)/C=C/c1ccc(OP(=O)(O)O)cc1)C(=O)N1C[C@H]2C[C@H]2[C@H]1C(=O)N[C@@H](CCC(N)=O)C(=O)NCc1ccccc1
Ki [1]: 48 nM

Compound: C/C(=C\C(=O)N[C@@H](CC(C)C)C(=O)N1CCC[C@H]1C(=O)N[C@@H](CCC(N)=O)C(=O)NCc1ccccc1)c1ccc(OP(=O)(O)O)cc1
Ki [1]: 66 nM

Compound: C/C(=C\C(=O)N[C@H]1CCc2cccc3c2N(C1=O)[C@H](C(=O)N[C@H](C)CCC(N)=O)C3)c1ccc(OP(=O)(O)O)cc1
Ki [1]: 105 nM

Compound: C/C(=C\C(=O)N[C@@H](CC(C)C)C(=O)N1C[C@H]2C[C@H]2[C@H]1C(=O)NCCNC(N)=O)c1ccc(OP(=O)(O)O)cc1
Ki [1]: 39 nM
